Compounds with a hit are over-represented: about 12% of the library has one in this group of screens.
Rad51 HR inh: blocks human Rad51 in homologous recombination. Q06609. hRad51 DNA strand exchange, fluorescence dequenching. inhibition, % at 10 µM. hit rate 0.085% among 200,000;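 active = inhibition above 40% at the single screening dose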;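 also: 0% = DMSO control wells and 100% = blanks with heterologous ssDNA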
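material = hRad51 filaments on single-stranded DNA | timing = filaments 15 min 37 °C, then compound 30 min | signal = FRET fluorescence dequenching, excitation 485 nm, emission 520 nm | benchmarks = control wells and blank wells on each plate | evaluation = percent inhibition relative to plate controls and blanks | compound = 10 µM final, single point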
CHOP inh: CHOP inhibition in unfolded protein response; CHO-K1 CHOP-promoter luciferase, tunicamycin-induced, 15-18 h; inhibition, % at 10 µM; hit rate 3.8% among 220,000; AID 2732;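 active = compounds that reduced the stress-induced luciferase reporter signal by more than about 70% of percent inhibition, limit read from the data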;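 also: 0% = tunicamycin plus vehicle and 100% = wells without tunicamycin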
Wee1 degr inh: human Wee1 degradation inhibition, primary screen. P30291. HeLa Luc-Wee1K328M stability, luciferase luminescence; 100% = proteasome inhibitor MG132 effect. reporter increase, % at 5 µM. hit rate 1.2% among 220,000. AID 1321;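 active = activation above the mean of all tested compounds plus 3 SD, set per screening run, cut at about 8.8% in these data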;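 also: cells exposed to compound for 20 h before luminescence read; 0% = DMSO alone and 100% = MG132 at 30 µM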
PKD1 kinase inh: PKD1 (human) kinase inhibition; hit rate 0.056% among 200,000; inhibition, % (no concentration beside the values); PKD1 kinase fluorescence polarization assay
Arbovirus anti: blocks arbovirus infection; arbovirus infection cell-based antiviral screen; inhibition, % at 10 µM; hit rate 0.37% among 200,000; AID 1251; in the data active = inhibition above about 30%
L major viab: reduces viability of Leishmania major promastigotes. resazurin fluorescence viability. inhibition, % at 10 µM. hit rate 9% among 200,000. AID 1063;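 also: promastigotes grown with compound for 44 hours at 28 °C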
Numbers without * were called inactive; . = not tested or not shown. Rule as the data show it, unless noted: active = inhibition above about 50%; inactive = the rest.

SMILES | Rad51 HR inh | CHOP inh | Wee1 degr inh | PKD1 kinase inh | Arbovirus anti | L major viab
COc1cccc(OCCCCN2CC(C)OC(C)C2)c1 (stereo unspecified) | 0.8 | 35.0 | -1.0 | -3.9 | -3.1 | 93.5*
CCc1cccc(NC(=O)CCCCCC2NC(=O)NC2C)c1 (stereo unspecified) | 18.6 | 16.7 | 2.2 | 12.3 | -0.9 | -6.4
Cc1ccc(S(=O)(=O)C2(C(=O)N3CCN(C4CCCCC4)CC3)CC2)cc1 | 3.7 | -25.7 | -1.5 | -8.3 | 2.5 | 75.9*
COc1cc2c(cc1NC(=O)/C=C/c1ccccc1)oc1ccccc12 | -11.1 | -21.9 | 3.0 | 8.6 | 7.9 | 9.8
CCn1ncc(/C=N\NC(=O)c2csc3ccccc23)c1C | -8.8 | -35.7 | 3.2 | -3.2 | -9.3 | 61.9*
COc1ccc(CNCc2cc3c(C(C)(C)C)nn(-c4ccccc4)c3[nH]c2=O)cc1 | 9.4 | -7.9 | -3.1 | -4.9 | -18.5 | 17.4
CCC(=O)N1CCc2cc(S(=O)(=O)NCCCN(CC)Cc3ccccc3)ccc21 | -5.9 | -20.0 | -0.2 | -8.9 | 2.0 | 55.1*
O=C(NNS(=O)(=O)c1ccc(Cl)cc1)c1cccc(S(=O)(=O)N2CCOCC2)c1 | -4.2 | -0.8 | -1.1 | . | . | .
CCCSc1nc(C)c(C(C)=O)cc1C#N | -9.6 | 70.1* | -0.8 | -3.6 | 5.7 | -6.5
C=CCc1cc(Cl)ccc1OCCOCCNC(C)CC (stereo unspecified) | . | -2.5 | -1.1 | -4.3 | -15.4 | 90.5*
CCC(C)Sc1nc2ccccc2n1CC(=O)O (stereo unspecified) | -1.0 | 12.0 | 0.3 | 0.5 | 12.4 | -3.6
CCOC(=O)c1c(NCC2CCCO2)c2ccccc2[nH]c1=O (stereo unspecified) | -4.6 | 11.4 | 2.5 | 10.1 | 6.0 | 3.6
CCCCOc1ccc(S(=O)(=O)N2CCCCCC2)cc1 | 8.0 | 91.0* | 0.4 | -4.9 | -5.9 | 7.3
COc1cc2cc(C(c3nnnn3C3CCCC3)N(C)C3CCCCC3)c(=O)[nH]c2cc1OC (stereo unspecified) | -1.6 | 49.5 | -0.8 | -8.3 | 6.8 | 16.1
O=C1c2ccccc2NC(c2ccc(-c3cccc([N+](=O)[O-])c3)o2)N1O (stereo unspecified) | . | 4.8 | 2.0 | -20.4 | -20.7 | 81.6*
Clc1cc(NCc2cccs2)ccc1N1CCOCC1 | -1.1 | -14.1 | 1.3 | -8.8 | -1.2 | 1.2
COc1ccc(/C=C/C(=O)N(CC(C)C)CC(C)C)cc1Br | -4.8 | 83.8* | -1.5 | 2.8 | -2.0 | 11.8
COC(=O)N/N=C/c1ccc(-c2cc(Cl)cc(Cl)c2)o1 | 8.6 | 20.4 | 2.5 | 5.5 | 3.1 | 12.8
Cc1nn(-c2ccccc2)c(NC(=O)c2cccs2)c(-c2ccccc2Cl)c1=O | -16.3 | -7.5 | -0.5 | . | . | .
COc1ccc(C(=O)/C=C/c2ccc(OC)c(CN3CCOCC3)c2)cc1 | -5.2 | -47.3 | -3.0 | -12.8 | -0.5 | 86.0*
COC(=O)c1[nH]c2cccc(OC)c2c1NC(=O)CCN1CCSCC1 | 17.7 | 11.1 | -0.9 | . | . | .
C/C(=N\NC(=O)CN(c1ccc(Oc2ccccc2)cc1)S(C)(=O)=O)C(C)(C)C | -11.0 | 21.0 | 5.3 | -9.7 | -6.6 | 46.2
Cc1ccc(N(C(=O)c2snc(C(N)=O)c2N)C(C(=O)NCCC(C)C)c2ccco2)cc1 (stereo unspecified) | 6.7 | -1.6 | -0.9 | 0.3 | -20.5 | 64.6*
CCCCOc1ncnc2c1[nH]c1ccc(C)cc12 | -4.8 | 56.8 | 0.5 | . | . | .
COc1ccc(CNC(=O)c2ccc3c(c2)NC(=O)C(C)S3)cc1 (stereo unspecified) | . | 25.4 | 0.1 | . | . | .
SMILES | Rad51 HR inh | CHOP inh | Wee1 degr inh | PKD1 kinase inh | Arbovirus anti | L major viab
c1ccc(-c2csc(-n3cccn3)n2)cc1 | -6.7 | 2.3 | -1.6 | 2.5 | -2.8 | -1.3
CC(=O)N1N=C(c2ccc(C)cc2)OC1c1cccnc1 (stereo unspecified) | 6.9 | -8.8 | 4.8 | -4.3 | 1.7 | -6.6
Cn1c(=O)c(=O)n(C)c2cc(S(=O)(=O)N3CCCC3C(=O)NCc3cccnc3)ccc21 (stereo unspecified) | . | 19.0 | -4.6 | . | . | .
CCC(C)OC(=O)C[N+](C)(C)CCOC1CC2CCC1(C)C2(C)C (stereo unspecified) | 0.2 | 3.8 | -3.5 | -0.6 | 2.8 | 96.3*
Cc1cccc(NC(=O)CSc2nncn2-c2ccccn2)c1 | -4.3 | 9.9 | -1.2 | 6.2 | 6.4 | 6.0
O=C(N/N=C\c1ccc(F)cc1)c1cc(OCC(F)(F)F)ccc1OCC(F)(F)F | -1.0 | 42.1 | -2.2 | 9.9 | 5.5 | -4.3
CN1CCC(Oc2ccccc2Sc2ccccc2)CC1 | 9.1 | 41.1 | 2.5 | -18.0 | -19.1 | 100.3*
